Test results as given in PMC6032914 (Clinical Pharmacology in Drug Development, 2018).
Like-named read-outs stand apart in the source and are kept apart here.

Legend:
[1] = Gefitinib pharmacokinetics; assay type: in vivo; conditions: human, plasma, oral, Tmax (h), mean (SD), gefitinib 250 mg daily with ficlatuzumab 20 mg/kg
Safety and tolerability = assay type: in vivo, human; conditions: every 2 weeks, plus gefitinib 250 mg/day
[2] = Ficlatuzumab serum pharmacokinetics; assay type: in vivo, human
serum HGF = test: Serum HGF pharmacodynamic marker; assay type: in vivo, human; conditions: total serum HGF after ficlatuzumab administration
In short: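 Peripheral blood for serum total HGF was drawn before treatment and 3 h postinfusion on day 1, predose on days 2, 3, 8 and 22–28, predose and 2 h postinfusion on day 15 of cycle 1, and predose on cycle 3 day 1.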

[3] = Ficlatuzumab antidrug antibody; assay type: in vivo, human
HGF = conditions: affinity of ficlatuzumab to HGF; cited from earlier work
[4] = cited from earlier work
NSCLC xenografts = conditions: cited from earlier work
[5] = system: phospho‐c‐Met and phospho‐Akt; conditions: NSCLC tumor lysates, alone or in combination; cited from earlier work
[6] = system: c‐Met‐positive advanced NSCLC; conditions: in combination with erlotinib; cited from earlier work
[7] = ficlatuzumab 10 mg/kg, Cycle 1, day 1, n = 3
[8] = ficlatuzumab 20 mg/kg, Cycle 1, day 1, n = 12
[9] = ficlatuzumab 20 mg/kg, Cycle 4, day 1, n = 6
[10] = 15 patients receiving monotherapy 20 mg/kg

Molecule: COc1cc2ncnc(Nc3ccc(F)c(Cl)c3)c2cc1OCCCN1CCOCC1 [Gefitinib, gefitinib]
- Tmax ([1]; Cycle 1, day 1, n = 12): 5.4 h
- Tmax ([1]; Cycle 4, day 1, n = 6): 9.9 h

Molecule: Ficlatuzumab: humanized IgG1κ inhibitory monoclonal antibody that binds to HGF and prevents the ligand from activating the c‐Met receptor
- recommended phase 2 dose (RP2D) of ficlatuzumab (Safety and tolerability): 20 mg/kg
- mean trough level of ficlatuzumab ([2]; beginning of cycle 4, 20 mg/kg cohort, n = 8): 413.1 µg/mL
- Ficlatuzumab drug exposure (Cmax and AUC0–last) versus dose ([2]; cycle 1, 10 and 20 mg/kg): approximately proportional to dose
- AUC0–last (mg·h/mL), mean (SD) [2, 7]: 39.2 (4.5) mg·h/mL
- Cmax (μg/mL), mean (SD) [2, 7]: 229 (8.9) μg/mL
- t1/2 (Days), mean (SD) [2, 7]: 15.2 (4.7) Days
- AUC0–last (mg·h/mL), mean (SD) [2, 8]: 81.3 (16.5) mg·h/mL
- Cmax (μg/mL), mean (SD) [2, 8]: 544 (141) μg/mL
- t1/2 (Days), mean (SD) [2, 8]: 11.3 (3.2) Days
- AUC0–last (mg·h/mL), mean (SD) [2, 9]: 212 (47.3) mg·h/mL
- Cmax (μg/mL), mean (SD) [2, 9]: 1070 (220) μg/mL
- mean half‐life ([2]; first dose in cycle 1, dose not stated): approximately 15 days
- highest HGF level observed (serum HGF): ≈ 14 ng/mL
- ADA result of postficlatuzumab samples ([3]; 41 samples from 14 patients): negative
- immunogenicity ([3]; any patients during the observation period): not immunogenic
- Kd (HGF): 3 pM
- TEAE fatigue [4, 10]: 5 patients
- TEAE hypokalemia [4, 10]: 4 patients
- TEAE nausea [4, 10]: 4 patients
- TEAE peripheral edema [4, 10]: 8 patients
- TEAE vomiting [4, 10]: 5 patients
- tolerability of the highest administered dose ([4]; ficlatuzumab 20 mg/kg): well tolerated without any dose‐limiting toxicities
- grade 3/4 TEAE hypokalemia ([4]; ficlatuzumab monotherapy): 4 patients
- recommended phase 2 dose (RP2D) of ficlatuzumab ([4]; intravenous every 2 weeks, with oral erlotinib 150 mg/day): 20 mg/kg
- tumor growth (NSCLC xenografts): inhibits tumor growth
- phospho‐c‐Met and phospho‐Akt levels [5]: decreased

Molecule: onartuzumab: c‐Met‐targeted monovalent monoclonal antibody, tested in combination with erlotinib
- outcome of the phase 3 study [6]: lack of efficacy
